Reference: ChEMBL document CHEMBL4819122, “Novel 4-(piperazin-1-yl)quinolin-2(1H)-one bearing thiazoles with antiproliferative activity through VEGFR-2-TK inhibition” (Bioorg Med Chem, 2021)
Active and inactive are the calls of the source. No cut-off for these calls is given here.

What was measured:
NCI-H23 = assay: Cytotoxicity against human NCI-H23 assessed as growth inhibition at 10 uM by NCI protocol relative to control; type: functional; conditions: read-out: GI
Outline: (§1)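 Run by NCI as a single-dose screen at 10 μM across the sixty-cell-line panel, which covers nine human tumour tissue types. The read-out is percent growth inhibition of treated cells relative to untreated cells.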

NCI-H460 = assay: Cytotoxicity against human NCI-H460 assessed as growth inhibition at 10 uM by NCI protocol relative to control; type: functional; conditions: read-out: GI; outline: as §1
SW-620 = assay: Cytotoxicity against human SW-620 assessed as growth inhibition at 10 uM by NCI protocol relative to control; type: functional; conditions: read-out: GI
Outline: (§2)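 Run by the NCI under its standard protocol: one dose of 10 μM against a sixty-line panel from nine human tumour tissues. Result given as percent growth inhibition of treated cells relative to untreated cells.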

SNB-75 = assay: Cytotoxicity against human SNB-75 assessed as growth inhibition at 10 uM by NCI protocol relative to control; type: functional; conditions: read-out: GI; outline: as §2
U-251 = assay: Cytotoxicity against human U251 assessed as growth inhibition at 10 uM by NCI protocol relative to control; type: functional; conditions: read-out: GI; outline: as §2
SK-OV-3 = assay: Cytotoxicity against human SK-OV-3 assessed as growth inhibition at 10 uM by NCI protocol relative to control; type: functional; conditions: read-out: GI; outline: as §1
OVCAR-4 = assay: Cytotoxicity against human OVCAR-4 assessed as growth inhibition at 10 uM by NCI protocol relative to control; type: functional; conditions: read-out: GI; outline: as §1
RXF 393 = assay: Cytotoxicity against human RXF 393 assessed as growth inhibition at 10 uM by NCI protocol relative to control; type: functional; conditions: read-out: GI; outline: as §1
SNB-19 = assay: Cytotoxicity against human SNB-19 assessed as growth inhibition at 10 uM by NCI protocol relative to control; type: functional; conditions: read-out: GI; outline: as §2
HCT-15 = assay: Cytotoxicity against human HCT-15 assessed as growth inhibition at 10 uM by NCI protocol relative to control; type: functional; conditions: read-out: GI; outline: as §1
ACHN = assay: Cytotoxicity against human ACHN assessed as growth inhibition at 10 uM by NCI protocol relative to control; type: functional; conditions: read-out: GI; outline: as §1
UO-31 = assay: Cytotoxicity against human UO31 assessed as growth inhibition at 10 uM by NCI protocol relative to control; type: functional; conditions: read-out: GI; outline: as §2
OVCAR-3 = assay: Cytotoxicity against human OVCAR-3 assessed as growth inhibition at 10 uM by NCI protocol relative to control; type: functional; conditions: read-out: GI; outline: as §1
NCI/ADR-RES = assay: Cytotoxicity against human NCl/ADR-RES assessed as growth inhibition at 10 uM by NCI protocol relative to control; type: functional; conditions: read-out: GI; outline: as §1
A498 = assay: Cytotoxicity against human A498 assessed as growth inhibition at 10 uM by NCI protocol relative to control; type: functional; conditions: read-out: GI; outline: as §1
CAKI-1 = assay: Cytotoxicity against human Caki1 assessed as growth inhibition at 10 uM by NCI protocol relative to control; type: functional; conditions: read-out: GI; outline: as §1
SF-268 = assay: Cytotoxicity against human SF-268 assessed as growth inhibition at 10 uM by NCI protocol relative to control; type: functional; conditions: read-out: GI; outline: as §1
OVCAR-8 = assay: Cytotoxicity against human OVCAR-8 assessed as growth inhibition at 10 uM by NCI protocol relative to control; type: functional; conditions: read-out: GI; outline: as §1
SN12C = assay: Cytotoxicity against human SN12C assessed as growth inhibition at 10 uM by NCI protocol relative to control; type: functional; conditions: read-out: GI; outline: as §2
BT-549 = assay: Cytotoxicity against human BT-549 assessed as growth inhibition at 10 uM by NCI protocol relative to control; type: functional; conditions: read-out: GI; outline: as §1
NCI-H226 = assay: Cytotoxicity against human NCI-H226 assessed as growth inhibition at 10 uM by NCI protocol relative to control; type: functional; conditions: read-out: GI; outline: as §1
SF-539 = assay: Cytotoxicity against human […] assessed as growth inhibition at 10 uM by NCI protocol relative to control; type: functional; conditions: read-out: GI; outline: as §1
IGROV-1 = assay: Cytotoxicity against human IGROVI assessed as growth inhibition at 10 uM by NCI protocol relative to control; type: functional; conditions: read-out: GI; outline: as §1
786-0 = assay: Cytotoxicity against human 786-0 assessed as growth inhibition at 10 uM by NCI protocol relative to control; type: functional; conditions: read-out: GI; outline: as §1
MDA-MB-468 = assay: Cytotoxicity against human MDA-MB-468 assessed as growth inhibition at 10 uM by NCI protocol relative to control; type: functional; conditions: read-out: GI; outline: as §1
MDA-MB-435 = assay: Cytotoxicity against human MDA-MB-435 assessed as growth inhibition at 10 uM by NCI protocol relative to control; type: functional, cell-based; outline: as §1
COLO 205 = assay: Cytotoxicity against human COLO 205 assessed as growth inhibition at 10 uM by NCI protocol relative to control; type: functional; conditions: read-out: GI; outline: as §1
EKVX = assay: Cytotoxicity against human EKVX assessed as growth inhibition at 10 uM by NCI protocol relative to control; type: functional; conditions: read-out: GI; outline: as §1
SK-MEL-28 = assay: Cytotoxicity against human SK-MEL-28 assessed as growth inhibition at 10 uM by NCI protocol relative to control; type: functional; conditions: read-out: GI; outline: as §1
NCI-H522 = assay: Cytotoxicity against human NCI-H522 assessed as growth inhibition at 10 uM by NCI protocol relative to control; type: functional; conditions: read-out: GI; outline: as §1
M14 = assay: Cytotoxicity against human M14 assessed as growth inhibition at 10 uM by NCI protocol relative to control; type: functional; conditions: read-out: GI; outline: as §1
A549 = assay: Cytotoxicity against human A549 assessed as growth inhibition at 10 uM by NCI protocol relative to control; type: functional; conditions: read-out: GI; outline: as §1
SF-295 = assay: Cytotoxicity against human SF-295 assessed as growth inhibition at 10 uM by NCI protocol relative to control; type: functional; conditions: read-out: GI; outline: as §1
T47D = assay: Cytotoxicity against human T47D cells assessed as reduction in cell viability after 3 hrs by MTT assay
TK-10 = assay: Cytotoxicity against human TK-10 assessed as growth inhibition at 10 uM by NCI protocol relative to control; type: functional; conditions: read-out: GI; outline: as §2
UACC-257 = assay: Cytotoxicity against human UACC-257 assessed as growth inhibition at 10 uM by NCI protocol relative to control; type: functional; conditions: read-out: GI; outline: as §2
KM12 = assay: Cytotoxicity against human KM12 assessed as growth inhibition at 10 uM by NCI protocol relative to control; type: functional; conditions: read-out: GI; outline: as §1
CCRF-CEM = assay: Cytotoxicity against human CCRF-CEM assessed as growth inhibition at 10 uM by NCI protocol relative to control; type: functional; conditions: read-out: GI; outline: as §1
SK-MEL-2 = assay: Cytotoxicity against human SK-MEL-2 assessed as growth inhibition at 10 uM by NCI protocol relative to control; type: functional; conditions: read-out: GI; outline: as §1
Malme-3M = assay: Cytotoxicity against human MALME-3M assessed as growth inhibition at 10 uM by NCI protocol relative to control; type: functional; conditions: read-out: GI; outline: as §1
HL-60 = assay: Cytotoxicity against human HL60 assessed as growth inhibition at 10 uM by NCI protocol relative to control; type: functional; conditions: read-out: GI; outline: as §1
DU-145 = assay: Cytotoxicity against human DU-145 assessed as growth inhibition at 10 uM by NCI protocol relative to control; type: functional; conditions: read-out: GI; outline: as §1
K562 = assay: Cytotoxicity against human K-562 assessed as growth inhibition at 10 uM by NCI protocol relative to control; type: functional; conditions: read-out: GI; outline: as §1

O=C(CN1CCN(c2cc(=O)n(-c3ccccc3)c3ccccc23)CC1)Nc1nc(-c2ccc(Cl)cc2)cs1
inhibition of growth at 10 µM (NCI-H23): 50.2%
inhibition of growth at 10 µM (NCI-H460): 45.2%
inhibition of growth at 10 µM (SW-620): 25.7%
inhibition of growth at 10 µM (SNB-75): 32.5%
inhibition of growth at 10 µM (U-251): 36.2%
inhibition of growth at 10 µM (SK-OV-3): 28.6%
inhibition of growth at 10 µM (OVCAR-4): 80.3%
inhibition of growth at 10 µM (RXF 393): 33%
inhibition of growth at 10 µM (SNB-19): 36%
inhibition of growth at 10 µM (HCT-15): 60.3%
inhibition of growth at 10 µM (ACHN): 44.9%
inhibition of growth at 10 µM (UO-31): 70.5%
inhibition of growth at 10 µM (OVCAR-3): 32.9%
inhibition of growth at 10 µM (NCI/ADR-RES): 45.1%
inhibition of growth at 10 µM (A498): 59.2%
inhibition of growth at 10 µM (CAKI-1): 50.4%
inhibition of growth at 10 µM (SF-268): 45.5%
inhibition of growth at 10 µM (OVCAR-8): 40.6%
inhibition of growth at 10 µM (SN12C): 25.9%
inhibition of growth at 10 µM (BT-549): 53.5%
inhibition of growth at 10 µM (NCI-H226): 52.6%
inhibition of growth at 10 µM (SF-539): 23.9%
inhibition of growth at 10 µM (IGROV-1): 34.5%
inhibition of growth at 10 µM (786-0): 32.4%
inhibition of growth at 10 µM (MDA-MB-468): 90.4%
growth inhibition (GI) (MDA-MB-435): inactive
inhibition of growth at 10 µM (COLO 205): 42.7%
inhibition of growth at 10 µM (EKVX): 57.3%
inhibition of growth at 10 µM (SK-MEL-28): 30.8%
inhibition of growth at 10 µM (NCI-H522): 43.7%
inhibition of growth at 10 µM (M14): 50.2%
inhibition of growth at 10 µM (A549): 47.4%
inhibition of growth at 10 µM (SF-295): 37.4%
IC50 (T47D): 30.2 µM
inhibition of growth at 10 µM (TK-10): 37.6%
inhibition of growth at 10 µM (UACC-257): 72%
inhibition of growth at 10 µM (KM12): 35.3%
inhibition of growth at 10 µM (CCRF-CEM): 49.3%
inhibition of growth at 10 µM (SK-MEL-2): 24.4%
inhibition of growth at 10 µM (Malme-3M): 44.9%
inhibition of growth at 10 µM (HL-60): 73.8%
inhibition of growth at 10 µM (DU-145): 38.4%
inhibition of growth at 10 µM (K562): 75.8%
